Eleven compounds from ChEMBL document CHEMBL3244323, “[1-Penicillamine,2-leucine]oxytocin. Synthesis and pharmacological and conformational studies of a potent peptide hormone inhibitor” (J Med Chem, 1979) can be followed below.

What is called inhibition is the percentage by which the read-out fell short of the control.

For experiment [1], the target named is T1, Oxytocin receptor (Rattus norvegicus, UniProt P70536).
T1 sequence (P70536 whole entry): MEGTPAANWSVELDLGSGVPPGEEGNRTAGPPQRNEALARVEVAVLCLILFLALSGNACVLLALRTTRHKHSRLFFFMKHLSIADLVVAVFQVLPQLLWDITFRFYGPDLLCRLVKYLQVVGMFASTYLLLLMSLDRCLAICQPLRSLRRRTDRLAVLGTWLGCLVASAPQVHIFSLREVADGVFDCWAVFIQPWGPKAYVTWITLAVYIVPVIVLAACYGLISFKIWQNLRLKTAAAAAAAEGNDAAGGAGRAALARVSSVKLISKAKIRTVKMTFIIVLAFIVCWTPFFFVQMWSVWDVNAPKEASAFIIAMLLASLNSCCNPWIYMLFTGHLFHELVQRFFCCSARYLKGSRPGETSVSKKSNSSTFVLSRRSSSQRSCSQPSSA
Kind of experiment: Antagonist activity at oxytocin receptor in rat assessed as inhibition of agonist-induced oxytocic response. As to conditions: read-out: pA2 (converted). The method, boiled down:
(§1)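 Isolated uteri from rats in natural estrus, suspended in Mg-free van Dyke-Hasting's solution with isotonic contraction recording, bath 30 °C. Antagonism of oxytocin was analysed by the Schild method. pA2 is the negative log of the average molar antagonist concentration that reduces the response to 2x units of oxytocin to the response to x units.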

In experiment [2] the target is T2, Oxytocin receptor (Mus musculus) (UniProt P97926).
T2 sequence (whole entry): T1 sequence (P70536 whole entry) with V11I, E23A, R27L, Q33R, G159A, A169V, N245S, F344L, V361I
The experiment in a line: Antagonist activity at oxytocin receptor in mouse mammary gland tissue assessed as inhibition of oxytocin-induced milk ejection by spectrophotometry. The method, boiled down:
(§2)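 Mouse mammary gland tissue was incubated in vitro with oxytocin alone, or with oxytocin plus antagonist at up to 10^-5 M. Released milk was measured spectrophotometrically as absorbance. Values are mean ± SE from tissue of four mice.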

In experiment [3] the target is T3, Oxytocin receptor (Homo sapiens, UniProt P30559).
T3 sequence (P30559 whole entry): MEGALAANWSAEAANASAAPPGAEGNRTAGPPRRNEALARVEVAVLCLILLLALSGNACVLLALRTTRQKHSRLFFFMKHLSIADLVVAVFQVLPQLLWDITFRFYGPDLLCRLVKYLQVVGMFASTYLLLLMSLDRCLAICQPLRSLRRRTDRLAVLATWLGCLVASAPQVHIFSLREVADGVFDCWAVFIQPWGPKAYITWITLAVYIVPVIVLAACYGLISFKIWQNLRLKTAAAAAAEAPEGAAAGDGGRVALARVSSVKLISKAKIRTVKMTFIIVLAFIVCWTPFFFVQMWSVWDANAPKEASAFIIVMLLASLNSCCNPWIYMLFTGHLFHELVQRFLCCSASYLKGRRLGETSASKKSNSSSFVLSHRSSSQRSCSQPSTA
The experiment in a line: Antagonist activity at oxytocin receptor (unknown origin) assessed as inhibition of agonist-induced oxytocic response. The following applies: read-out: pA2 (converted). The method, boiled down:
as §1

For experiment [4], the target named is T4, Oxytocin receptor (Rattus norvegicus) (UniProt P70536).
T4 sequence (whole entry): T1 sequence (P70536 whole entry)
Kind of experiment: Antagonist activity at oxytocin receptor in isolated rat uterus assessed as incidence of regular phasic contractions of uterus at 0.25 ug/ml measured during 6 mins interval of compound dosing.

For experiment [5], the target named is T4, Oxytocin receptor (Rattus norvegicus). Kind of experiment: Antagonist activity at oxytocin receptor in isolated rat uterus assessed as inhibition of oxytocin-induced oxytocic response at 20:1 compound to oxytocin ratio pretreated for 10 to 20 secs prior to oxytocin addition. As to conditions: concentration not given here.
In experiment [6] the target is T1, Oxytocin receptor. Kind of experiment: Antagonist activity at oxytocin receptor in isolated rat uterus assessed as inhibition of oxytocin-induced oxytocic response. As to conditions: read-out: pA2 (converted). The method, boiled down:
as §1

For experiment [7], the target named is T2, Oxytocin receptor (Mus musculus). The experiment in a line: Agonist activity at oxytocin receptor in mouse mammary gland tissue assessed as milk-ejecting activity at 10^-5 M by spectrophotometry.
The target of experiment [8] is T4, Oxytocin receptor (Rattus norvegicus). The experiment in a line: Antagonist activity at oxytocin receptor in isolated rat uterus assessed as inhibition of oxytocin-induced oxytocic response at 0.25 ug/ml followed by compound washout.
Experiment [9] shares this target. The experiment in a line: Antagonist activity at oxytocin receptor in isolated rat uterus assessed as reduction of subsequent contractions at 0.25 ug/ml measured during 10 mins interval of compound dosing.
Experiment [10] addresses T2, Oxytocin receptor (Mus musculus). The experiment in a line: Antagonist activity at oxytocin receptor in mouse mammary gland tissue assessed as inhibition of oxytocin-induced milk ejection at 7.5X10'-6 M by spectrophotometry. In short, it runs like this: as §2
The target of experiment [11] is T4, Oxytocin receptor (Rattus norvegicus). The experiment in a line: Antagonist activity at oxytocin receptor in isolated rat uterus assessed as inhibition of oxytocic response at 0.25 ug/ml added simultaneously with oxytocin.
Experiment [12] has the same target. The experiment in a line: Antagonist activity at oxytocin receptor in isolated rat uterus assessed as inhibition of oxytocin-induced oxytocic response at 20:1 compound to oxytocin ratio followed by compound washout.
Experiment [13] has the same target. The experiment in a line: Antagonist activity at oxytocin receptor in isolated rat uterus assessed as inhibition of oxytocic response at 0.25 ug/ml pretreated for 30 secs prior to oxytocin addition relative to control.
Experiment [14] has the same target. Kind of experiment: Antagonist activity at oxytocin receptor in isolated rat uterus assessed as inhibition of oxytocin-induced oxytocic response at 20:1 compound to oxytocin ratio pretreated up to 90 secs prior to oxytocin addition.
The target is the same in experiment [15]. The experiment in a line: Antagonist activity at oxytocin receptor in isolated rat uterus assessed as inhibition of oxytocin-induced contractions at 0.25 ug/ml dosed at the peak of first contraction measured during 10 mins interval of compound dosing.
Experiment [16] has the same target. Kind of experiment: Antagonist activity at oxytocin receptor in isolated rat uterus assessed as incidence of regular phasic contractions of uterus at 0.25 ug/ml.
In experiment [17] the target is T5, Oxytocin receptor (Homo sapiens) (UniProt P30559).
T5 sequence (whole entry): T3 sequence (P30559 whole entry)
Kind of experiment: Agonist activity at oxytocin receptor (unknown origin).

Substitutions are numbered along the chain they refer to. Active and inactive are the calls of the source. No cut-off for these calls is given here. *1 amine or outer side, *2 acyl side, *3 side chain or, on linkers, in order; H or OH if unused. Where a SMILES comes first, the peptide text is derived from it. Bridges are numbered along the chain shown (N, C = ends). [ ]: non-standard residue; d: D form. Tyr(3,5-Br2) = N[C@@H](Cc1cc(Br)c(O)c(Br)c1)C(=O)O; X1 = CCC(CC)(CC(=O)[*:1])S[*:2]; X2 = CC(C)(CC(=O)[*:1])S[*:2]; Pen = CC(C)(S)[C@H](N)C(=O)O

Consider `CC[C@H](C)[C@@H]1NC(=O)[C@H](Cc2ccc(O)cc2)NC(=O)CC(C)(C)SSC[C@@H](C(=O)N2CCC[C@H]2C(=O)N[C@@H](CC(C)C)C(=O)NCC(N)=O)NC(=O)[C@H](CC(N)=O)NC(=O)[C@H]([C@@H](C)O)NC1=O` (YITNCPLG-NH2; linker N-5 via X2), for which the Kb at Oxytocin receptor [1] is 31.6 nM.
As for `CC[C@H](C)[C@@H]1NC(=O)[C@H](Cc2ccc(O)cc2)NC(=O)[C@@H](N)C(C)(C)SSC[C@@H](C(=O)N2CCC[C@H]2C(=O)N[C@@H](CC(C)C)C(=O)NCC(N)=O)NC(=O)[C@H](CC(N)=O)NC(=O)[C@H](CCC(N)=O)NC1=O`, the inhibition result in [2] was “Active”. In addition, the Kb at Oxytocin receptor [3] was 138 nM.
Consider `CC[C@H](C)[C@@H]1NC(=O)[C@H](CC(C)C)NC(=O)[C@@H](N)C(C)(C)SSC[C@@H](C(=O)N2CCC[C@H]2C(=O)N[C@@H](CC(C)C)C(=O)NCC(N)=O)NC(=O)[C@H](CC(N)=O)NC(=O)[C@H](CCC(N)=O)NC1=O` (H-[Pen]LIQNCPLG-NH2; disulfide 1-6), for which the inhibition result in [4], in [8], in experiment [11] and in [12] was “inactive” in each case. Further, the inhibition in experiment [5] was found to be 50%; in experiment [13], 60%. For the same compound, the Kb on Oxytocin receptor [6] was 72.4 nM. The result in [7] and in experiment [16] was inactive. Moreover, the outcome in experiment [9] was Active. In addition, the inhibition entry in experiment [10], in [14] and in [15] was “Active” throughout.
For `CC[C@H](C)[C@@H]1NC(=O)[C@H](Cc2ccc(O)cc2)NC(=O)[C@@H](N)C(C)(C)SSC[C@@H](C(=O)N2CCC[C@H]2C(=O)N[C@@H](CC(C)C)C(=O)NCC(N)=O)NC(=O)[C@H](CC(N)=O)NC(=O)[C@H](CC(C)C)NC1=O` (H-[Pen]YILNCPLG-NH2; disulfide 1-6), the Kb at Oxytocin receptor [3] is 170 nM.
With `CC[C@H](C)[C@@H]1NC(=O)[C@H](Cc2ccc(O)cc2)NC(=O)CC(CC)(CC)SSC[C@@H](C(=O)N2CCC[C@H]2C(=O)N[C@@H](CC(C)C)C(=O)NCC(N)=O)NC(=O)[C@H](CC(N)=O)NC(=O)[C@H](CC(C)C)NC1=O` (YILNCPLG-NH2; linker N-5 via X1), at Oxytocin receptor [3], the Kb is 95.5 nM.
In experiment [17], `CC[C@H](C)[C@@H]1NC(=O)[C@H](Cc2ccc(O)cc2)NC(=O)CCSSCC(C(=O)N2CCC[C@H]2C(=O)N[C@@H](CC(C)C)C(=O)NCC(N)=O)NC(=O)[C@H](CC(N)=O)NC(=O)[C@H](CCC(N)=O)NC1=O` (single isomer, unassigned) gave an Activity of 803 U/mg.
Turning to `CC[C@H](C)[C@@H]1NC(=O)[C@H](Cc2ccc(O)cc2)NC(=O)CC(CC)(CC)SSC[C@@H](C(=O)N2CCC[C@H]2C(=O)N[C@@H](CC(C)C)C(=O)NCC(N)=O)NC(=O)[C@H](CC(N)=O)NC(=O)[C@H](CCC(N)=O)NC1=O` (YIQNCPLG-NH2; linker N-5 via X1), the Kb at Oxytocin receptor [3] was 57.5 nM.
Turning to `CC[C@H](C)[C@@H]1NC(=O)[C@H](Cc2cc(Br)c(O)c(Br)c2)NC(=O)CCSSC[C@@H](C(=O)N2CCC[C@H]2C(=O)N[C@@H](CC(C)C)C(=O)NCC(N)=O)NC(=O)[C@H](CC(N)=O)NC(=O)[C@H](CCC(N)=O)NC1=O`, on Oxytocin receptor [1], the Kb is 89.1 nM.
Same read-out and setting: next, `CC[C@H](C)[C@@H]1NC(=O)[C@H](Cc2cc(Br)c(O)c(Br)c2)NC(=O)CC(CC)(CC)SSC[C@@H](C(=O)N2CCC[C@H]2C(=O)N[C@@H](CC(C)C)C(=O)NCC(N)=O)NC(=O)[C@H](CC(N)=O)NC(=O)[C@H](CCC(N)=O)NC1=O` ([Tyr(3,5-Br2)]IQNCPLG-NH2; linker N-5 via X1): 83.2 nM.
In the case of `CC[C@H](C)[C@@H]1NC(=O)[C@H](CC(C)C)NC(=O)[C@@H](N)CSSC[C@@H](C(=O)N2CCC[C@H]2C(=O)N[C@@H](CC(C)C)C(=O)NCC(N)=O)NC(=O)[C@H](CC(N)=O)NC(=O)[C@H](CCC(N)=O)NC1=O` (H-CLIQNCPLG-NH2; disulfide 1-6), the Activity in [17] was determined as 0.5 U/mg.
`CC[C@H](C)[C@@H]1NC(=O)[C@H](Cc2ccc(O)cc2)NC(=O)CC(C)(C)SSC[C@@H](C(=O)N2CCC[C@H]2C(=O)N[C@@H](CC(C)C)C(=O)NCC(N)=O)NC(=O)[C@H](CC(N)=O)NC(=O)[C@H](CCC(N)=O)NC1=O` (YIQNCPLG-NH2; linker N-5 via X2): the Kb on Oxytocin receptor [3] is 115 nM.
